Laboratory results taken from publication PMC6930011 (Journal of the American Chemical Society, 2019).
Where no end group is shown, it is not given here.

Experiments:
[1] = tested on: human PTHR1; assay: cAMP production, GloSensor assay in HEK-293 cells stably expressing human PTHR1; type: cell-based; details: relative to PTH(1-34)-NH2; Figure S2
[2] = tested on: PTHR1; type: cell-based; details: HEK293 cells stably expressing HA-tagged PTHR1
[3] = tested on: hPTHR1; assay: Washout assay of cAMP signaling duration; type: cell-based, human; details: excess PTHR1 antagonist (D)Trp^12,Tyr^34-bPTH(7-34) during washout; 1 nM agonist
How it was run: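 HEK293 cells stably expressing hPTHR1, with β-arrestin at endogenous levels, were stimulated with 1 nM agonist for a defined period. Agonist was then washed off and cAMP monitored during the ligand-off phase, with excess antagonist present after washout and, in some runs, BA1 added as well. Output was area under curve, normalized to PTH(1-34)-NH2 at 1 nM. Data were mean ± s.e.m. from n = 3–4 independent experiments, compared by one-way ANOVA.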

Row | Substance | potency in stimulating cAMP production, fold less potent than PTH(1-34)-NH2 [1] | co-IP of the PTHR1 and endogenous β-arrestin [2] | effect of antagonist after washout on duration and extent of cAMP production [3]
1 | Tyr^1-PTH(1-34)-NH2 (YVSEIQLMHNLGKHLNSMERVEWLRKKLQDVHNF-NH2; UniProt P01270 32-65, looked up, variant S1Y) | ~ 5 fold |  | 
2 | PTH(1-34)-NH2 |  | effectively induced co-IP | only a modest drop
3 | Trp^1-PTHrP(1-36)-NH2 (WVSEHQLLHDKGKSIQDLRRRFFLHHLIAEIHTAEI-NH2; UniProt P12272 37-72, looked up, variant A1W) | ~ 5 fold |  | 
